Assay results from ChEMBL document CHEMBL2157993, “Urea-based inhibitors of Trypanosoma brucei methionyl-tRNA synthetase: selectivity and in vivo characterization” (J Med Chem, 2012).
The source made the active and inactive calls. No cut-off for these calls is given here.

How the values were obtained:
Trypanosoma brucei [1] = experiment: Binding affinity to Trypanosoma brucei MetRS at 100 uM by thermal shift assay
In short: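 Thermal shift (ΔTm) read-out with T. brucei MetRS at 0.4 mg/ml and 5% DMSO; otherwise per an earlier protocol. The test agent was at the single concentration in the curator's line. Repeated three times independently.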

[2] = Inhibition of Trypanosoma brucei MetRS aminoacylation activity assessed as reduction in [3H]methionine incorporation into Escherichia coli tRNA pre-incubated for 15 mins before tRNA addition and measured after 120 mins by scintillation counting
In short: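 Recombinant enzyme at 10 nM, preincubated 15 min with 12-point two-fold inhibitor dilutions in 25 mM HEPES pH 7.9, 10 mM MgCl2, 50 mM KCl, spermine, BSA, DTT, 1% DMSO and pyrophosphatase. Reaction started with 400 μg/mL E. coli tRNA, 0.1 mM ATP and 250 nM [3H]methionine, run 120 min at room temperature. TCA-precipitated and filtered for scintillation counting. Quadruplicate, with IC50 by sigmoidal fit.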

[3] = Selectivity ratio of IC50 for human MetRS to IC50 for Trypanosoma brucei MetRS
In short: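 Ratio of the human mitochondrial MetRS IC50 to the T. brucei MetRS IC50, each from a [3H]methionine aminoacylation assay.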

[4] = tested on: Trypanosoma brucei brucei; experiment: Growth inhibition of Trypanosoma brucei brucei 427 blood stream forms after 48 hrs by alamar blue assay; assay type: functional, organism-based; conditions: Trypanosoma brucei, 427, 48 h
In short: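 Strain 427 bloodstream forms cultured in HMI-9 with 10% FBS at 37°C, 5% CO2. Triplicate wells seeded at 5×10^4 trypomastigotes with serial compound dilutions from 20 mM DMSO stocks. AlamarBlue read-out at 48 h, with pentamidine as the positive control.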

HepG2 = experiment: Cytotoxicity against human HepG2 cells incubated for 48 hrs by alamar blue assay; assay type: cell-based; conditions: HepG2, 48 h
In short: (§1)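 […] cells in RPMI or HepG2 cells in DMEM/F-12, each with 10% serum, seeded at 5×10^3 per well. Exposed to serial compound dilutions for 48 h.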

[5] = Cytotoxicity against human CRL8155 cells incubated for 48 hrs by alamar blue assay; assay type: cell-based; conditions: CRL8155, 48 h; in short: as §1
[6] = Permeability across MDCK2-MDR1 cells expressing MDR1 at 3 uM in absence of 2 uM P-gp inhibitor Elacridal by mass spectroscopy; assay type: ADME, cell-based, Canis lupus familiaris; conditions: dog, mdck-ii
In short: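 MDR1-MDCKII cells seeded on Transwell inserts and assayed 3 days later at 37°C in HBSS with glucose and HEPES. Monolayers preincubated about 30 min with or without 2 μM elacridar, then given compound at 3 μM final (apical). After 60 min shaking, both chambers were sampled for MS. Integrity checked by Lucifer Yellow and TEER. Triplicate. Papp(A-B) and AQ calculated.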

[7] = (§2) Cmax in mouse at 50 mg/kg, po administered as single dose measured over 6 hrs by MS/MS method; assay type: ADME, organism-based; parameters: dose 50 mg/kg, route oral; conditions: in vivo
In short: (§3)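 Mice, three per group, given one oral dose of 50 mg/kg in 5% DMSO, 3% EtOH, 7% Tween 80 in saline. Tail-snip blood taken at 0.5, 1, 2, 3, 4 and 6 h. Plasma extracted with acetonitrile and quantified by LC-MS/MS.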

[8] = Tmax in mouse at 50 mg/kg, po administered as single dose measured over 6 hrs by MS/MS method; assay type: ADME, organism-based; parameters: dose 50 mg/kg, route oral; conditions: in vivo; in short: as §3
[9] = (§4) Half life in mouse at 50 mg/kg, po administered as single dose measured over 6 hrs by MS/MS method; assay type: ADME, organism-based; parameters: dose 50 mg/kg, route oral; conditions: in vivo; in short: as §3
[10] = (§5) AUC in mouse at 50 mg/kg, po administered as single dose measured over 6 hrs by MS/MS method; assay type: ADME, organism-based, Plasma; parameters: time < 6 hr, dose 50 mg/kg, route oral; conditions: plasma; in short: as §3
[11] = biological target: ATP-dependent translocase ABCB1 (Homo sapiens, UniProt P08183); experiment: Binding affinity to MDR1 expressed in MDCK2 cells assessed as absorptive quotient at 3 uM in absence of 2 uM by mass spectroscopy; assay type: ADME, cell-based; conditions: dog, mdck-ii
In short: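 Monolayers preincubated about 30 min with or without 2 μM elacridar, then given compound at 3 μM final (apical). After 60 min shaking, both chambers were sampled for MS. Integrity checked by Lucifer Yellow and TEER. Triplicate. Papp(A-B) and AQ calculated.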

[12] = Selectivity index, ratio of EC50 for human CRL8155 cells to EC50 for Trypanosoma brucei brucei 427; assay type: toxicity; conditions: read-out: Ratio EC50
[13] = Selectivity index, ratio of EC50 for human HepG2 cells to EC50 for Trypanosoma brucei brucei 427; assay type: toxicity, cell-based; conditions: read-out: Ratio EC50
Mus musculus [14] = experiment: as §2; assay type: ADME, organism-based; parameters: dose 50 mg/kg, route oral; conditions: in vivo, 6 h; in short: as §3
Mus musculus [15] = experiment: as §4; assay type: ADME, organism-based; parameters: dose 50 mg/kg, route oral; conditions: in vivo, 6 h; in short: as §3
Mus musculus [16] = experiment: as §5; assay type: ADME, organism-based, Plasma; parameters: time < 6 hr, dose 50 mg/kg, route oral; conditions: in vivo, 6 h; in short: as §3
[17] = tested on: Trypanosoma brucei rhodesiense; experiment: Antiparasitic activity against Trypanosoma brucei rhodesiense STIB900 infected in Swiss Webster mouse assessed as reduction in parasitemia at 50 mg/kg, po dosed 24 hrs post infection every 12 hrs for 4 days measured 48 hrs post infection by microscopy; assay type: functional; parameters: scale not given: the % may be the effect or the level left
In short: (§6)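 Female Swiss Webster (CFW) mice, 6-8 weeks old, five per group. Each infected IP at time 0 with 1×10^4 bloodstream-form STIB900 in 0.2 ml. Compound in 5% DMSO, 3% EtOH, 7% Tween 80 in saline, given by oral gavage (0.2 mL). Vehicle-only group dosed alongside. Parasitemia read daily by wet-mount microscopy of tail blood. Unpaired t-tests per day.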

[18] = tested on: Trypanosoma brucei rhodesiense; experiment: Antiparasitic activity against Trypanosoma brucei rhodesiense STIB900 blood stream forms incubated for 48 hrs by alamar blue assay; assay type: functional, organism-based; conditions: STIB900, 48 h
Mus musculus [19] = experiment: Toxicity in Trypanosoma brucei rhodesiense STIB900 infected Swiss Webster mouse at 50 mg/kg, po dosed 24 hrs post infection every 12 hrs for 4 days; assay type: organism-based; parameters: dose 50 mg/kg, route oral; conditions: in vivo
Mus musculus [20] = experiment: Time duration for plasma concentration staying above IC50 in Trypanosoma brucei rhodesiense STIB900 infected Swiss Webster mouse at 50 mg/kg, po dosed 24 hrs post infection every 12 hrs for 4 days
Trypanosoma brucei [21] = experiment: Inhibition of protein synthesis in Trypanosoma brucei assessed as reduction in [3H]L-histidine incorporation into proteins incubated for 4 hrs by scintillation counting; assay type: functional, organism-based
[22] = tested on: Trypanosoma brucei rhodesiense; experiment: Antiparasitic activity against Trypanosoma brucei rhodesiense STIB900 infected in Swiss Webster mouse assessed as reduction in parasitemia at 50 mg/kg, po dosed 24 hrs post infection every 12 hrs for 4 days measured 72 hrs post infection by microscopy; assay type: functional; parameters: scale not given: the % may be the effect or the level left; in short: as §6
[23] = tested on: Trypanosoma brucei rhodesiense; experiment: Antiparasitic activity against Trypanosoma brucei rhodesiense STIB900 infected in Swiss Webster mouse assessed as reduction in parasitemia at 50 mg/kg, po dosed 24 hrs post infection every 12 hrs for 4 days measured 96 hrs post infection by microscopy; assay type: functional; parameters: scale not given: the % may be the effect or the level left; in short: as §6
[24] = tested on: Trypanosoma brucei rhodesiense; experiment: Antiparasitic activity against Trypanosoma brucei rhodesiense STIB900 infected in Swiss Webster mouse assessed as reduction in parasitemia at 50 mg/kg, po dosed 24 hrs post infection every 12 hrs for 4 days measured 120 hrs post infection by microscopy; assay type: functional, organism-based; parameters: dose 50 mg/kg
[25] = Drug level in Swiss Webster mouse brain at 5 mg/kg, ip after 60 mins by MS/MS method; assay type: ADME, organism-based; parameters: dose 5 mg/kg, route intraperitoneal; conditions: read-out: Drug uptake
In short: (§7)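 Female Swiss Webster mice, 6-8 weeks old, three per compound, given 5 mg/kg IP in 5% DMSO/3% EtOH/7% Tween 80 saline. Killed at 1 h. Plasma and homogenised brain extracted with acetonitrile containing an extraction standard, with spiked blank brains used for standardisation. Quantified by LC-MS/MS.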

[26] = Plasma concentration in Swiss Webster mouse at 5 mg/kg, ip after 60 mins by MS/MS method; assay type: ADME, organism-based; parameters: dose 5 mg/kg, route intraperitoneal; in short: as §7

ATP-dependent translocase ABCB1, sequence (P08183 whole entry): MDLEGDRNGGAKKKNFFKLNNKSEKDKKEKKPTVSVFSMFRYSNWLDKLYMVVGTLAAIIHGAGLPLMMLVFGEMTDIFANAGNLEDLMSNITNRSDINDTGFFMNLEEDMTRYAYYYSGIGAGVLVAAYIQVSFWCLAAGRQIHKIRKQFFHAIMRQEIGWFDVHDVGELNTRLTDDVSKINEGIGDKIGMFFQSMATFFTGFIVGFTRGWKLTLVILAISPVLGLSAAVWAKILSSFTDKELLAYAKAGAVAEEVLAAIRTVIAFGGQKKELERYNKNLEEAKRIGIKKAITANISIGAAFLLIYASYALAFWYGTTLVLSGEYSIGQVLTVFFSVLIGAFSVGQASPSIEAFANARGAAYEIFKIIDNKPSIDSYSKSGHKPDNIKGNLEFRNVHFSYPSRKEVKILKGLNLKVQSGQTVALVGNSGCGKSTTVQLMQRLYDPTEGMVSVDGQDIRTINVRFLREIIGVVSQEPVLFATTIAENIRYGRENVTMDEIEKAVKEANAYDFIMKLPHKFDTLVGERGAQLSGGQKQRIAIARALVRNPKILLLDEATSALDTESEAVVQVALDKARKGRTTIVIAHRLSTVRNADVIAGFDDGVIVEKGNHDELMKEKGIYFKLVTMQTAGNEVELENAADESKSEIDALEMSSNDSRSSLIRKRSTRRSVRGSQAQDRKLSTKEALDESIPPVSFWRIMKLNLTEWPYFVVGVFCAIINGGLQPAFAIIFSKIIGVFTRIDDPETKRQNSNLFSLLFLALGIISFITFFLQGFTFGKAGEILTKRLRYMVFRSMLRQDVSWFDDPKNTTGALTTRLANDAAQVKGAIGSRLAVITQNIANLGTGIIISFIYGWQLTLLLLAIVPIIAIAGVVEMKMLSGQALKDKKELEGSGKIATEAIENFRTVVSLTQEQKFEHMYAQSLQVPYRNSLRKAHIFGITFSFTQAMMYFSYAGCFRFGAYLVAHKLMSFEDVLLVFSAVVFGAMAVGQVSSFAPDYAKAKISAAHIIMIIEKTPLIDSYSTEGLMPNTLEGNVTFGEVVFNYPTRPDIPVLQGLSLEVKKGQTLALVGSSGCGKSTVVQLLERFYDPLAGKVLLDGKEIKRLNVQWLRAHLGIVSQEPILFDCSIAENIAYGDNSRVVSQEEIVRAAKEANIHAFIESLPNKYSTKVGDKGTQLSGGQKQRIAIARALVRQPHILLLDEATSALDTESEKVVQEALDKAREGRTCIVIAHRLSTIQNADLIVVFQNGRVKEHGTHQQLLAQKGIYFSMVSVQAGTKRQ

O=C(NCCCNCc1cc(Cl)cc(Cl)c1)Nc1ccccc1O
ΔTm (Trypanosoma brucei [1]): 8.4 °C
IC50 [2]: 39 nM
Ratio IC50 [3]: 95
EC50 [4]: 210 nM
EC50 (HepG2): > 20000 nM

COc1cc(Cl)cc(CNCCCNC(=O)Nc2ccsc2)c1
ΔTm (Trypanosoma brucei [1]): 7.9 °C
IC50 [2]: 19 nM
Ratio IC50 [3]: 347
EC50 [4]: 150 nM
EC50 [5]: 22000 nM
Papp [6]: 9.7 ×10⁻⁶ cm/s
Cmax [7]: 1290 nM
Tmax [8]: 30 min
half-life [9]: 82 min
AUC at 6 h [10]: 2.68 µM·h
AQ [11]: 0.53
selectivity ratio [12]: 147
selectivity ratio [13]: 147

Nc1ccccc1NC(=O)NCCCNCc1cc(Cl)cc(Cl)c1
ΔTm (Trypanosoma brucei [1]): 4.7 °C

COc1cc(Cl)cc(CNCCCNC(=O)Nc2ccccc2)c1
ΔTm (Trypanosoma brucei [1]): 7.7 °C
IC50 [2]: 45 nM
Ratio IC50 [3]: 186
EC50 [4]: 330 nM
EC50 [5]: 20000 nM
Papp [6]: 7.3 ×10⁻⁶ cm/s
AQ [11]: 0.49

O=C(NCCCNCc1cc(Cl)cc(Cl)c1)Nc1ccc(F)cc1
ΔTm (Trypanosoma brucei [1]): 6.3 °C

O=C(NCCCNCc1cc(Cl)cc(Cl)c1)Nc1ccc(Cl)cc1
ΔTm (Trypanosoma brucei [1]): 5.7 °C

COc1cccc(CNCCCNC(=O)Nc2ccccc2)c1
ΔTm (Trypanosoma brucei [1]): 4.7 °C

O=C(NCCCNCc1cc(Cl)cc(Cl)c1)Nc1ccsc1
ΔTm (Trypanosoma brucei [1]): 8.3 °C
IC50 [2]: 28 nM
Ratio IC50 [3]: 155
EC50 [4]: 220 nM
EC50 (HepG2): 13000 nM
Papp [6]: 17.2 ×10⁻⁶ cm/s
Cmax (Mus musculus [14]): 3700 nM
Tmax [8]: 30 min
t1/2 (Mus musculus [15]): 63 min
AUC (Mus musculus [16]): 464 µM·min
Activity [17]: 94%
EC50 [18]: 420 nM
Activity (Mus musculus [19]): Non-toxic
AQ [11]: 0.42
Time (Mus musculus [20]): <6 h
inhibition (Trypanosoma brucei [21]): Dose-dependent effect
selectivity ratio [12]: 55
selectivity ratio [13]: 59
Activity [22]: 80%
Activity [23]: 63%
Activity [24]: inactive

O=C(NCCCNCc1ccccc1Cl)Nc1ccccc1
ΔTm (Trypanosoma brucei [1]): 1.9 °C

O=C(NCCCNCc1cc(Cl)cc(Cl)c1)Nc1cccc(Cl)c1
ΔTm (Trypanosoma brucei [1]): 5.2 °C

O=C(NCCCNCc1ccccc1)Nc1ccccc1
ΔTm (Trypanosoma brucei [1]): 1.3 °C

O=C(NCCCNCc1cc(Cl)cc(Cl)c1)Nc1cccc(F)c1
ΔTm (Trypanosoma brucei [1]): 7.7 °C
IC50 [2]: 110 nM
Ratio IC50 [3]: 39
EC50 [4]: 757 nM
EC50 (HepG2): 17900 nM

CCOc1cccc(CNCCCNC(=O)Nc2ccccc2)c1
ΔTm (Trypanosoma brucei [1]): 2.7 °C

CCOc1ccccc1CNCCCNC(=O)Nc1ccccc1
ΔTm (Trypanosoma brucei [1]): 1.1 °C

O=C(NCCCNCc1cc(Cl)cc(Cl)c1)Nc1ccccc1
ΔTm (Trypanosoma brucei [1]): 7.8 °C
IC50 [2]: 57 nM
EC50 [4]: 415 nM
EC50 (HepG2): 20000 nM
Papp [6]: 35.6 ×10⁻⁶ cm/s
concentration at 1 h [25]: 1800 nM
Cmax [7]: 1350 nM
Tmax [8]: 30 min
half-life [9]: 65 min
AUC at 6 h [10]: 2.53 µM·h
concentration at 1 h [26]: 120 nM
AQ [11]: 0.21

O=C(NCCCNCc1cc(Cl)cc(Cl)c1)Nc1ccncc1
ΔTm (Trypanosoma brucei [1]): 3.1 °C

N=C(NCCCNCc1cc(Cl)cc(Cl)c1)Nc1ccccc1
ΔTm (Trypanosoma brucei [1]): 4.5 °C
